For 20 compounds, Ki and Activity results are on record in ChEMBL document CHEMBL3632508, “Discovery of α-mangostin as a novel competitive inhibitor against mutant isocitrate dehydrogenase-1” (Bioorg Med Chem Lett, 2015).

In experiment [1] the target is Isocitrate dehydrogenase [NADP] cytoplasmic (Homo sapiens, UniProt O75874, R132H). The experiment is described as follows: Competitive inhibition of IDH1-R132H mutant (unknown origin) using a-ketoglutarate and NADPH as substrate by steady state kinetic analysis. Put shortly: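 IDH1-R132H in buffer of 150 mM NaCl, 20 mM Tris–Cl pH 7.5, 10 mM MnCl₂, 150 μM β-NADPH, 0.03% (w/v) BSA; α-ketoglutarate varied to reach maximal activity; steady-state kinetic parameters fitted with an enzyme kinetics module.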
Chain of Isocitrate dehydrogenase [NADP] cytoplasmic (O75874 2-414 R132H limits assumed): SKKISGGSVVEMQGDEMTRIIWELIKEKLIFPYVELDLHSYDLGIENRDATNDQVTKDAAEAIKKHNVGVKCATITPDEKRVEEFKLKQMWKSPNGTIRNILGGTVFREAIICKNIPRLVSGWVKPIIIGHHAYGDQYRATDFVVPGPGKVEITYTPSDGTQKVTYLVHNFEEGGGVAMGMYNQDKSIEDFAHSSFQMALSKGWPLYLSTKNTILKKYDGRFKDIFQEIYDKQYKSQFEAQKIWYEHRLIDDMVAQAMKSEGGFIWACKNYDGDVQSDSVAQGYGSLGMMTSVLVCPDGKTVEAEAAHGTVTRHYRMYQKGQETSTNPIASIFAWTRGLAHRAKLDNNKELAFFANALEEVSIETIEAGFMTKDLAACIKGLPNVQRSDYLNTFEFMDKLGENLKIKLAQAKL

Experiment [2] has as its target Isocitrate dehydrogenase [NADP] cytoplasmic (Homo sapiens) (UniProt O75874). The experiment is described as follows: Inhibition of human IDH1 expressed in IPTG-induced Escherichia coli BL21 cells assessed as reduction of NADP+ to NADPH after 5 mins by spectrophotometry. The arrangement: concentration or dose not given beside the values.
Experiment [3] relates to Isocitrate dehydrogenase [NADP] cytoplasmic (Homo sapiens), O75874 [R132H]. The experiment is described as follows: Inhibition of human IDH1 R132H mutant expressed in IPTG-induced Escherichia coli BL21 cells assessed as oxidation of NADPH to NADP+ after 5 mins by spectrophotometry. The arrangement: concentration or dose not given beside the values.
Chain of Isocitrate dehydrogenase [NADP] cytoplasmic (Homo sapiens), O75874 [R132H] (O75874 whole entry R132H): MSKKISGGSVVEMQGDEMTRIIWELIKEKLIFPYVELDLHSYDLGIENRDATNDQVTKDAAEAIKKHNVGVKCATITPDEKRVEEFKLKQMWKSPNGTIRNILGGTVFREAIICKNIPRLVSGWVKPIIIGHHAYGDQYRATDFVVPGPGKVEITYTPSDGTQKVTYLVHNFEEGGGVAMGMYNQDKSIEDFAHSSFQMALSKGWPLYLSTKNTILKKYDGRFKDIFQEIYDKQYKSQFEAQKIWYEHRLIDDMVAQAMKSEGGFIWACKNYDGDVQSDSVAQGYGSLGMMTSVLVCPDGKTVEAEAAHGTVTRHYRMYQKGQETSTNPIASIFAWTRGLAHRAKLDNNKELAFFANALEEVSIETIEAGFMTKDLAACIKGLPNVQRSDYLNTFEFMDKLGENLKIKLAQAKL

Chain of Isocitrate dehydrogenase [NADP] cytoplasmic (Homo sapiens) (O75874 whole entry): as the sequence (O75874 whole entry R132H) above, with H132R counted along it

The term Ki denotes the dissociation constant of the complex between target and ligand, obtained from inhibition or displacement. `C=CCOc1cc2oc3cc(O)c(CC=C(C)C)c(O)c3c(=O)c2c(CC=C(C)C)c1OC`: the Ki in experiment [1] (read-out: Ki) is 17.4 µM. `C=CCOc1cc2oc3cc(O)c(OC)c(CC=C(C)C)c3c(=O)c2c(O)c1CC=C(C)C`: the Ki entry in experiment [1] was “Not Active”. As to `CC(C)=CCc1c(O)cc2oc3cc(O)c(OCc4cn(CC(=O)OC(C)(C)C)nn4)c(CC=C(C)C)c3c(=O)c2c1O`, in experiment [1], the Ki result was “Not Active”. Take `CC(C)=CCc1c(O)cc2oc3cc(O)c(O)c(CC=C(C)C)c3c(=O)c2c1O`: the Ki in experiment [1] (read-out: Ki) amounted to 3.17 µM. Take `C=CCc1cc(OC)c(O)c(OC)c1`: the Activity in experiment [2] is 101%; in experiment [3] it was 104%. Consider `CC(C)=CCC[C@](C)(O[C@@H]1O[C@H](CO[C@@H]2O[C@H](CO)[C@@H](O)[C@H](O)[C@H]2O)[C@@H](O)[C@H](O)[C@H]1O)[C@H]1CC[C@]2(C)[C@@H]1[C@H](O)C[C@@H]1[C@@]3(C)CC[C@H](O[C@@H]4O[C@H](CO)[C@@H](O)[C@H](O)[C@H]4O)C(C)(C)[C@@H]3CC[C@]12C`, for which the figures for the Activity in experiment [2] and in experiment [3] were 122% and 102%, respectively. Consider `C[C@H]1C(=O)CC[C@@H]2[C@]1(C)CC[C@H]1[C@@]2(C)CC[C@@]2(C)[C@@H]3CC(C)(C)CC[C@]3(C)CC[C@]12C`, for which the Activity in experiment [2] was determined as 104%; in experiment [3], 108%. As to `COc1ccc(-c2cc(=O)c3c(O)cc(O[C@@H]4O[C@H](CO)[C@@H](O)[C@H](O)[C@H]4O)cc3o2)cc1O`, the results for the Activity in experiment [2] and in experiment [3] were 108% and 112%, respectively. Consider `CC(C)=CCC[C@](C)(O[C@@H]1O[C@H](CO[C@@H]2O[C@H](CO)[C@@H](O)[C@H](O)[C@H]2O)[C@@H](O)[C@H](O)[C@H]1O)[C@H]1CC[C@]2(C)[C@@H]1[C@H](O)C[C@@H]1[C@@]3(C)CC[C@H](O[C@@H]4O[C@H](CO)[C@@H](O)[C@H](O)[C@H]4O[C@@H]4O[C@H](CO)[C@@H](O)[C@H](O)[C@H]4O)C(C)(C)[C@@H]3CC[C@]12C`, for which the Activity came to 117% in experiment [2] and 105% in experiment [3]. In the case of `COc1ccc(-c2oc3c(CC=C(C)C)c(O[C@@H]4O[C@H](CO)[C@@H](O)[C@H](O)[C@H]4O)cc(O)c3c(=O)c2O[C@@H]2O[C@@H](C)[C@H](O)[C@@H](O)[C@H]2O)cc1`, the Activity in experiment [2] turned out to be 90.4%; in experiment [3] it was 104%.

On to `C/C=C(/C)C(=O)O[C@H]1Cc2c(cc3oc(C)cc(=O)c3c2O)OC1(C)C`, for which the Activity was determined as 97.8% in experiment [2] and 105% in experiment [3]. In the same order, the values of `COc1c2c(cc3oc(C)cc(=O)c13)OC(C(C)(C)O[C@H]1O[C@@H](CO)[C@H](O)[C@@H](O)[C@@H]1O)C2` (stereo not given in full) are 107% and 108%. Turning to `COc1c(OC(=O)N2CCOCC2)cc2oc3cc(O)c(CC=C(C)C)c(O)c3c(=O)c2c1CC=C(C)C`, the Ki entry in experiment [1] is given as “Not Active”. As for `COc1ccc(C(=O)O[C@H]2[C@@H]3C=CO[C@@H](O[C@@H]4O[C@H](CO)[C@@H](O)[C@H](O)[C@H]4O)[C@@H]3[C@@]3(CO)O[C@@H]23)cc1O`, the Activity in experiment [2] came to 102%; in experiment [3], 103%. `C[C@@H](C(=O)O)[C@@]1(C)CC[C@H]2[C@@](C)(CC[C@@]3(C)[C@@H]4CC(C)(C)CC[C@]4(C)CC[C@]23C)[C@@H]1CC(=O)O`: the Activity turned out to be 108% in experiment [2] and 90.9% in experiment [3].

Take `O=C(O)c1cc(O)c(O)c(O)c1`: the Activity came out at 97.4% in experiment [2] and 103% in experiment [3]. In the same order, the values of `COc1ccc(/C=C/C(=O)O[C@H]2[C@@H]3C=CO[C@@H](O[C@@H]4O[C@H](CO)[C@@H](O)[C@H](O)[C@H]4O)[C@@H]3[C@@]3(CO)O[C@@H]23)cc1O` are 107% and 108%.

For the compound `CCCCCCCCCCCCC/C=C1/C(=O)O[C@H](C)[C@@H]1O`, the Activity in experiment [2] stood at 111%; in experiment [3] it was 114%. Take `O=c1cc(-c2ccc(O)cc2)oc2cc(O)c(O)c(O)c12`: the Activity in experiment [2] came to 89%; in experiment [3], 92%. As for `COc1c2c(cc3oc(C)cc(=O)c13)OC(C(C)(C)O)C2` (stereo not given), the Activity in experiment [2] was determined as 103%; in experiment [3], 105%.
